From ChEMBL document CHEMBL1817648, “Synthesis and in vitro antibacterial activity of a series of novel gatifloxacin derivatives” (Eur J Med Chem, 2011)
Converted amounts (≈) assume the structure as drawn.

How the values were obtained:
[1] = Cytotoxicity against african green monkey Vero cells after 72 hrs by MTT assay; format: cell-based; details: chlorocebus sabaeus
In short: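 Vero cells were kept in Minimum Essential Medium with Earle's salts plus 10% fetal bovine serum at 37 °C under 5% CO₂. Cells were seeded at 1 × 10⁴ per well and allowed to recover 24 h. Medium was then replaced with assay medium containing compound or no drug, and cells were exposed for 72 h. CC₅₀ is the 50% cellular cytotoxic concentration.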

Staphylococcus aureus [2] = experiment: Antibacterial activity against Staphylococcus aureus ATCC 25923 after 18 to 24 hrs by NCCLS M100-S11 two fold serial dilution method; format: functional; details: ATCC25923
Staphylococcus aureus [3] = experiment: Antibacterial activity against methicillin-resistant Staphylococcus aureus 08-1 after 18 to 24 hrs by NCCLS M100-S11 two fold serial dilution method; format: functional
In short: (§1)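 Two-fold serial dilution in agar medium. MIC read as the lowest concentration giving complete inhibition of bacterial growth after incubation at 35 °C for 18–24 h.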

Staphylococcus aureus [4] = experiment: Antibacterial activity against methicillin-sensitive Staphylococcus aureus 08-1 after 18 to 24 hrs by NCCLS M100-S11 two fold serial dilution method; format: functional
[5] = system: Staphylococcus epidermidis; experiment: Antibacterial activity against methicillin-resistant Staphylococcus epidermidis 09-4 after 18 to 24 hrs by NCCLS M100-S11 two fold serial dilution method; format: functional; in short: as §1
[6] = system: Staphylococcus epidermidis; experiment: Antibacterial activity against methicillin-sensitive Staphylococcus epidermidis 09-3 after 18 to 24 hrs by NCCLS M100-S11 two fold serial dilution method; format: functional; in short: as §1
[7] = system: Staphylococcus epidermidis; experiment: Antibacterial activity against methicillin-sensitive Staphylococcus epidermidis 09-6 after 18 to 24 hrs by NCCLS M100-S11 two fold serial dilution method; format: functional; in short: as §1
Streptococcus pneumoniae [8] = experiment: Antibacterial activity against Streptococcus pneumoniae 08-2 after 18 to 24 hrs by NCCLS M100-S11 two fold serial dilution method; format: functional
Streptococcus pneumoniae [9] = experiment: Antibacterial activity against Streptococcus pneumoniae 08-4 after 18 to 24 hrs by NCCLS M100-S11 two fold serial dilution method; format: functional
Enterococcus faecium [10] = experiment: Antibacterial activity against Enterococcus faecium 08-2 after 18 to 24 hrs by NCCLS M100-S11 two fold serial dilution method; format: functional
Enterococcus faecium [11] = experiment: Antibacterial activity against Enterococcus faecium 08-7 after 18 to 24 hrs by NCCLS M100-S11 two fold serial dilution method; format: functional
Enterococcus faecalis [12] = experiment: Antibacterial activity against Enterococcus faecalis 08-10 after 18 to 24 hrs by NCCLS M100-S11 two fold serial dilution method; format: functional
Enterococcus faecalis [13] = experiment: Antibacterial activity against Enterococcus faecalis 08-12 after 18 to 24 hrs by NCCLS M100-S11 two fold serial dilution method; format: functional
Escherichia coli [14] = experiment: Antibacterial activity against Escherichia coli ATCC 25922 after 18 to 24 hrs by NCCLS M100-S11 two fold serial dilution method; format: functional; details: ATCC25922
Escherichia coli [15] = experiment: Antibacterial activity against Escherichia coli 08-21 after 18 to 24 hrs by NCCLS M100-S11 two fold serial dilution method; format: functional
Escherichia coli [16] = experiment: Antibacterial activity against Escherichia coli 08-22 after 18 to 24 hrs by NCCLS M100-S11 two fold serial dilution method; format: functional
Klebsiella pneumoniae [17] = experiment: Antibacterial activity against Klebsiella pneumoniae 09-22 after 18 to 24 hrs by NCCLS M100-S11 two fold serial dilution method; format: functional
Pseudomonas aeruginosa [18] = experiment: Antibacterial activity against Pseudomonas aeruginosa ATCC 27853 after 18 to 24 hrs by NCCLS M100-S11 two fold serial dilution method; format: functional
Pseudomonas aeruginosa [19] = experiment: Antibacterial activity against Pseudomonas aeruginosa 09-32 after 18 to 24 hrs by NCCLS M100-S11 two fold serial dilution method; format: functional
Pseudomonas aeruginosa [20] = experiment: Antibacterial activity against Pseudomonas aeruginosa 09-33 after 18 to 24 hrs by NCCLS M100-S11 two fold serial dilution method; format: functional
Pseudomonas aeruginosa [21] = experiment: Antibacterial activity against Pseudomonas aeruginosa 09-34 after 18 to 24 hrs by NCCLS M100-S11 two fold serial dilution method; format: functional
Klebsiella pneumoniae [22] = experiment: Antibacterial activity against Klebsiella pneumoniae 09-23 after 18 to 24 hrs by NCCLS M100-S11 two fold serial dilution method; format: functional

Row | SMILES | CC50 at 72 h [1] | MIC (Staphylococcus aureus [2]) | MIC (Staphylococcus aureus [3]) | MIC (Staphylococcus aureus [4]) | MIC [5] | MIC [6] | MIC [7] | MIC (Streptococcus pneumoniae [8]) | MIC (Streptococcus pneumoniae [9]) | MIC (Enterococcus faecium [10]) | MIC (Enterococcus faecium [11]) | MIC (Enterococcus faecalis [12]) | MIC (Enterococcus faecalis [13]) | MIC (Escherichia coli [14]) | MIC (Escherichia coli [15]) | MIC (Escherichia coli [16]) | MIC (Klebsiella pneumoniae [17]) | MIC (Pseudomonas aeruginosa [18]) | MIC (Pseudomonas aeruginosa [19]) | MIC (Pseudomonas aeruginosa [20]) | other results
1 | COc1c(N2CCN(C/C(C)=N/NC(N)=O)C(C)C2)c(F)cc2c(=O)c(C(=O)O)cn(C3CC3)c12 (configuration not stated) | 500 mg/L (≈ 1020 µM) | 4 mg/L (≈ 8.19 µM) | 2 mg/L (≈ 4.09 µM) | > 128 mg/L | 2 mg/L (≈ 4.09 µM) | 2 mg/L (≈ 4.09 µM) | 1 mg/L (≈ 2.05 µM) | 64 mg/L (≈ 131 µM) | 2 mg/L (≈ 4.09 µM) | > 128 mg/L | > 128 mg/L | > 128 mg/L | > 128 mg/L | > 128 mg/L | > 128 mg/L | > 128 mg/L | > 128 mg/L | > 128 mg/L | 64 mg/L (≈ 131 µM) | > 128 mg/L | MIC (Pseudomonas aeruginosa [21]): > 128 mg/L; MIC (Klebsiella pneumoniae [22]): > 128 mg/L
2 | COc1c(N2CCN(O)C(C)C2)c(F)cc2c(=O)c(C(=O)O)cn(C3CC3)c12 (configuration not stated) | 19.7 mg/L (≈ 50.3 µM) | 0.125 mg/L (≈ 0.319 µM) | 0.25 mg/L (≈ 0.639 µM) | 0.25 mg/L (≈ 0.639 µM) | 0.25 mg/L (≈ 0.639 µM) | 0.25 mg/L (≈ 0.639 µM) | 0.25 mg/L (≈ 0.639 µM) | 16 mg/L (≈ 40.9 µM) | 2 mg/L (≈ 5.11 µM) | 16 mg/L (≈ 40.9 µM) | 16 mg/L (≈ 40.9 µM) | 16 mg/L (≈ 40.9 µM) | 16 mg/L (≈ 40.9 µM) | 4 mg/L (≈ 10.2 µM) | 16 mg/L (≈ 40.9 µM) | 16 mg/L (≈ 40.9 µM) | 2 mg/L (≈ 5.11 µM) | 4 mg/L (≈ 10.2 µM) | 2 mg/L (≈ 5.11 µM) | 32 mg/L (≈ 81.8 µM) | MIC (Pseudomonas aeruginosa [21]): 4 mg/L (≈ 10.2 µM); MIC (Klebsiella pneumoniae [22]): 16 mg/L (≈ 40.9 µM)
3 | COC(=O)CCN1CCN(c2c(F)cc3c(=O)c(C(=O)O)cn(C4CC4)c3c2OC)CC1C (configuration not stated) | > 1000 mg/L | 8 mg/L (≈ 17.3 µM) | 4 mg/L (≈ 8.67 µM) | 4 mg/L (≈ 8.67 µM) | > 128 mg/L | > 128 mg/L | > 128 mg/L | > 128 mg/L | > 128 mg/L | > 128 mg/L | > 128 mg/L | > 128 mg/L | > 128 mg/L | > 128 mg/L | > 128 mg/L | > 128 mg/L | > 128 mg/L | > 128 mg/L | > 128 mg/L | > 128 mg/L | MIC (Pseudomonas aeruginosa [21]): > 128 mg/L; MIC (Klebsiella pneumoniae [22]): > 128 mg/L
4 | COc1c(N2CCN(C/C(C)=N/NC(C)=O)C(C)C2)c(F)cc2c(=O)c(C(=O)O)cn(C3CC3)c12 (configuration not stated) | 707 mg/L (≈ 1450 µM) | 0.25 mg/L (≈ 0.513 µM) | 0.25 mg/L (≈ 0.513 µM) | 0.25 mg/L (≈ 0.513 µM) | 0.25 mg/L (≈ 0.513 µM) | 0.25 mg/L (≈ 0.513 µM) | 0.25 mg/L (≈ 0.513 µM) | 8 mg/L (≈ 16.4 µM) | 0.25 mg/L (≈ 0.513 µM) | 16 mg/L (≈ 32.8 µM) | 16 mg/L (≈ 32.8 µM) | 16 mg/L (≈ 32.8 µM) | 16 mg/L (≈ 32.8 µM) | 8 mg/L (≈ 16.4 µM) | 16 mg/L (≈ 32.8 µM) | 16 mg/L (≈ 32.8 µM) | 0.25 mg/L (≈ 0.513 µM) | 4 mg/L (≈ 8.2 µM) | 0.25 mg/L (≈ 0.513 µM) | 64 mg/L (≈ 131 µM) | MIC (Pseudomonas aeruginosa [21]): 2 mg/L (≈ 4.1 µM); MIC (Klebsiella pneumoniae [22]): 4 mg/L (≈ 8.2 µM)
5 | COc1c(N2CCN(C/C(C)=N/NC(=O)c3ccncc3)C(C)C2)c(F)cc2c(=O)c(C(=O)O)cn(C3CC3)c12 (configuration not stated) | 250 mg/L (≈ 454 µM) | 2 mg/L (≈ 3.63 µM) | 32 mg/L (≈ 58.1 µM) | 2 mg/L (≈ 3.63 µM) | 2 mg/L (≈ 3.63 µM) | 0.25 mg/L (≈ 0.454 µM) | 0.25 mg/L (≈ 0.454 µM) | 32 mg/L (≈ 58.1 µM) | 4 mg/L (≈ 7.26 µM) | 64 mg/L (≈ 116 µM) | 64 mg/L (≈ 116 µM) | 128 mg/L (≈ 232 µM) | 128 mg/L (≈ 232 µM) | 16 mg/L (≈ 29.1 µM) | 128 mg/L (≈ 232 µM) | 64 mg/L (≈ 116 µM) | 16 mg/L (≈ 29.1 µM) | 4 mg/L (≈ 7.26 µM) | 4 mg/L (≈ 7.26 µM) | 128 mg/L (≈ 232 µM) | MIC (Pseudomonas aeruginosa [21]): 32 mg/L (≈ 58.1 µM); MIC (Klebsiella pneumoniae [22]): 32 mg/L (≈ 58.1 µM)
6 | COc1c(N2CCN(CCC#N)C(C)C2)c(F)cc2c(=O)c(C(=O)O)cn(C3CC3)c12 (configuration not stated) | 500 mg/L (≈ 1170 µM) | 2 mg/L (≈ 4.67 µM) | 4 mg/L (≈ 9.34 µM) | 4 mg/L (≈ 9.34 µM) | 2 mg/L (≈ 4.67 µM) | 0.25 mg/L (≈ 0.583 µM) | 2 mg/L (≈ 4.67 µM) | 32 mg/L (≈ 74.7 µM) | 4 mg/L (≈ 9.34 µM) | 32 mg/L (≈ 74.7 µM) | 32 mg/L (≈ 74.7 µM) | 64 mg/L (≈ 149 µM) | 32 mg/L (≈ 74.7 µM) | 16 mg/L (≈ 37.3 µM) | 32 mg/L (≈ 74.7 µM) | 64 mg/L (≈ 149 µM) | 32 mg/L (≈ 74.7 µM) | 8 mg/L (≈ 18.7 µM) | 4 mg/L (≈ 9.34 µM) | 128 mg/L (≈ 299 µM) | MIC (Pseudomonas aeruginosa [21]): 16 mg/L (≈ 37.3 µM); MIC (Klebsiella pneumoniae [22]): 32 mg/L (≈ 74.7 µM)
